# Columns and labels:
# B16 [1] = experiment: No. of cures on day 60 at 10 mg/kg (ip) against B16 melanocarcinoma in mice; type: functional, Mus musculus
# Procedure, shortened: (§1)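 Female BDF1 mice given ip 0.5 mL of tumor brei (1.0 g tissue per 10 mL). Nine daily ip doses beginning 24 h later, as Klucel suspensions or a water/Tween-80 suspension. Acute toxicity scored day 5; survival read day 60. Cures counted per 10-animal group at day 60; weight difference reported as treated minus control (g).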
# B16 [2] = experiment: No. of cures on day 60 at 20 mg/kg (ip) against B16 melanocarcinoma in mice; type: functional, Mus musculus; procedure, shortened: as §1
# B16 [3] = experiment: No. of cures on day 60 at 40 mg/kg (ip) against B16 melanocarcinoma in mice; type: functional, Mus musculus; procedure, shortened: as §1
# B16 [4] = experiment: No. of cures on day 60 at 5 mg/kg (ip) against B16 melanocarcinoma in mice; type: functional, Mus musculus; procedure, shortened: as §1
# B16 [5] = experiment: No. of cures on day 60 at 80 mg/kg (ip) against B16 melanocarcinoma in mice; type: functional, Mus musculus; procedure, shortened: as §1
# B16 [6] = experiment: Median survival time of test animals compared to controls at 10 mg/kg (ip) against B16 melanocarcinoma in mice; type: functional, Mus musculus
# Procedure, shortened: (§2)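 Female BDF1 mice received B16 tumor brei ip (0.5 mL of 1.0 g tissue per 10 mL). From 24 h later they got nine daily ip doses, suspended in Klucel or water/Tween-80. Acute toxicity was assessed on day 5 and survival was evaluated on day 60. The value is median survival as % T/C, with 10 mice per group and a positive control run in parallel.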
# B16 [7] = experiment: Median survival time of test animals compared to controls at 20 mg/kg (ip) against B16 melanocarcinoma in mice; type: functional, Mus musculus; procedure, shortened: as §2
# B16 [8] = experiment: Median survival time of test animals compared to controls at 40 mg/kg (ip) against B16 melanocarcinoma in mice; type: functional, Mus musculus; procedure, shortened: as §2
# B16 [9] = experiment: Median survival time of test animals compared to controls at 5 mg/kg (ip) against B16 melanocarcinoma in mice; type: functional, Mus musculus; procedure, shortened: as §2
# B16 [10] = experiment: Median survival time of test animals compared to controls at 80 mg/kg (ip) against B16 melanocarcinoma in mice; type: functional, Mus musculus; procedure, shortened: as §2
# B16 [11] = experiment: Weight difference at 10 mg/kg (ip)against B16 melanocarcinoma in mice; type: functional, Mus musculus; procedure, shortened: as §1
# B16 [12] = experiment: Weight difference at 20 mg/kg (ip)against B16 melanocarcinoma in mice; type: functional, Mus musculus; procedure, shortened: as §1
# B16 [13] = experiment: Weight difference at 40 mg/kg (ip)against B16 melanocarcinoma in mice; type: functional, Mus musculus; procedure, shortened: as §1
# B16 [14] = experiment: Weight difference at 5 mg/kg (ip)against B16 melanocarcinoma in mice; type: functional, Mus musculus; procedure, shortened: as §1
# B16 [15] = experiment: Weight difference at 80 mg/kg (ip) against B16 melanocarcinoma in mice; type: functional, Mus musculus; procedure, shortened: as §1
# P388 [16] = experiment: Weight difference at 80 mg/kg (ip)against P388 Lymphocytic Leukemia in mice; type: functional, Mus musculus
# Procedure, shortened: (§3)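 Male CDF1 mice inoculated ip with P388 leukemia cells. Nine daily ip doses beginning 24 h later, as suspensions in Klucel or water. Acute toxicity evaluated day 5. Weight difference reported as treated minus control (g).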
# P388 [17] = experiment: Median survival time of test animals compared to controls at 10 mg/kg (ip) against P388 Lymphocytic Leukemia in mice; type: functional, Mus musculus
# Procedure, shortened: (§4)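 P388 leukemia cells were given ip to male CDF1 mice. Dosing started 24 h later: nine daily ip doses given as suspensions in Klucel (hydroxypropylcellulose) or in water. Toxicity day was day 5 and evaluation was on day 30. The value is % T/C of median survival time against untreated controls, with a parallel positive-control arm.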
# P388 [18] = experiment: Median survival time of test animals compared to controls at 2.5 mg/kg (ip) against P388 Lymphocytic Leukemia in mice; type: functional, Mus musculus
# Procedure, shortened: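 P388 leukemia cells given ip to male CDF1 mice; ip dosing began 24 h later, nine daily doses, as suspensions in Klucel (hydroxypropylcellulose) or water. Acute toxicity checked on day 5. Survival read on day 30 as median survival time of treated versus control mice (% T/C). Weight difference is treated minus control, in grams.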
# P388 [19] = experiment: Median survival time of test animals compared to controls at 20 mg/kg (ip) against P388 Lymphocytic Leukemia in mice; type: functional, Mus musculus; procedure, shortened: as §4
# P388 [20] = experiment: Median survival time of test animals compared to controls at 40 mg/kg (ip) against P388 Lymphocytic Leukemia in mice; type: functional, Mus musculus; procedure, shortened: as §4
# P388 [21] = experiment: Median survival time of test animals compared to controls at 5 mg/kg (ip) against P388 Lymphocytic Leukemia in mice; type: functional, Mus musculus; procedure, shortened: as §4
# P388 [22] = experiment: Median survival time of test animals compared to controls at 80 mg/kg (ip) against P388 Lymphocytic Leukemia in mice; type: functional, Mus musculus; procedure, shortened: as §4
# P388 [23] = experiment: Log of the tumor cell population at the end of treatment at 10 mg/kg (ip) against P388 Lymphocytic Leukemia in mice; type: functional, Mus musculus
# P388 [24] = experiment: Log of the tumor cell population at the end of treatment at 20 mg/kg (ip) against P388 Lymphocytic Leukemia in mice; type: functional, Mus musculus
# P388 [25] = experiment: Log of the tumor cell population at the end of treatment at 40 mg/kg (ip) against P388 Lymphocytic Leukemia in mice; type: functional, Mus musculus
# P388 [26] = experiment: Log of the tumor cell population at the end of treatment at 5 mg/kg (ip) against P388 Lymphocytic Leukemia in mice; type: functional, Mus musculus
# P388 [27] = experiment: Log of the tumor cell population at the end of treatment at 80 mg/kg (ip) against P388 Lymphocytic Leukemia in mice; type: functional, Mus musculus
# P388 [28] = experiment: Weight difference at 5 mg/kg (ip)against P388 Lymphocytic Leukemia in mice; type: functional, Mus musculus; procedure, shortened: as §3
# P388 [29] = experiment: Weight difference at 10 mg/kg (ip)against P388 Lymphocytic Leukemia in mice; type: functional, Mus musculus; procedure, shortened: as §3
# P388 [30] = experiment: Weight difference at 2.5 mg/kg (ip)against P388 Lymphocytic Leukemia in mice; type: functional, Mus musculus; procedure, shortened: as §3
# P388 [31] = experiment: Weight difference at 20 mg/kg (ip)against P388 Lymphocytic Leukemia in mice; type: functional, Mus musculus; procedure, shortened: as §3
# [32] = Water solubility of the compound; type: ADME; conditions: read-out: S
# Procedure, shortened: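 Excess bis(carbamate) (30-60 mg) in 2 mL distilled water, vortexed 10 min, filtered through Teflon wool and diluted. UV absorbance read at 291 nm. Concentration from a linear Beer's law calibration made with a salt standard (r = 0.998).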
# P388 [33] = experiment: Weight difference at 40 mg/kg (ip)against P388 Lymphocytic Leukemia in mice; type: functional, Mus musculus; procedure, shortened: as §3
smiles,measurement,setting,value
CC(C)NC(=O)OCc1c(COC(=O)NC(C)C)c(-c2ccc(Cl)c(Cl)c2)n2c1CC(OC(=O)CN(C)C)C2 (stereo not given),Cures,B16 [1],0
same,Cures,B16 [2],0
same,Cures,B16 [3],1
same,Cures,B16 [4],0
same,Cures,B16 [5],0
same,T/C,B16 [6],152%
same,T/C,B16 [7],152%
same,T/C,B16 [8],174%
same,T/C,B16 [9],106%
same,T/C,B16 [10],<100%
same,Weight change,B16 [11],0.2 T-C
same,Weight change,B16 [12],0.5 g
same,Weight change,B16 [13],-0.8 g
same,Weight change,B16 [14],0.2 g
same,Weight change,B16 [15],-1.5 g
same,Weight change,P388 [16],-3.4 g
same,T/C,P388 [17],128%
same,Log cell kill,P388 [18],-1.96
same,T/C,P388 [18],101%
same,T/C,P388 [19],146%
same,T/C,P388 [20],144%
same,T/C,P388 [21],117%
same,T/C,P388 [22],110%
same,Log cell kill,P388 [23],-1.61
same,Log cell kill,P388 [24],-1.37
same,Log cell kill,P388 [25],-1.41
same,Log cell kill,P388 [26],-1.76
same,Log cell kill,P388 [27],-1.84
same,Weight change,P388 [28],-1.3 g
same,Weight change,P388 [29],-2 g
same,Weight change,P388 [30],0.1 g
same,Weight change,P388 [31],-1.9 g
same,solubility,[32],19.6 µM
same,Weight change,P388 [33],-3.1 g
same,half-life,Half life was determined,4.13 h

# — ChEMBL document CHEMBL1122293, “Synthesis, evaluation of chemical reactivity, and murine antineoplastic activity of 2-hydroxy-5-(3,4-dichlorophenyl)-6,7-bis(hydroxymethyl)-2,3-dihydro-1H- pyrrolizine bis(2-propylcarbamate) and 2-acyloxy derivatives as potential water-soluble prodrugs” (J Med Chem, 1983)
